{"source": "the RNAGym collection of RNA variant scans (doi:10.1101/gad.245936.114)", "parents": {"B1": {"name": "tRNA (parent)", "chain": "CUCUCGGUAGCCAAGUUGGUUUAAGGCGCAAGACUUUAAUUUAUCACUACGAAAUCUUGAGAUCGGGCGUUCGACUCGCCCCCGGGAGAUUUUUUCCUCGAGCAA"}}, "note": "Fewer inactive variants are shown than the library holds."}
{"variants_of": "B1", "test": "nonsense suppression (GFP-seq) (ratio to wild type); higher = more function; SUP4oc tRNA, yeast GFP reporter sort-seq", "method_in_brief": "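Nonsense suppression (GFPSEQ) is the median GFP/RFP ratio of each sorting bin, weighted by the variant's estimated share of cells in that bin and expressed relative to the unmutated parent tRNA. Yeast strains carried genome-integrated variants of an ochre-suppressor tRNA from a library with ~3% random mutations, plus a galactose-driven GFP ochre reporter and RFP, and were grown in raffinose/galactose medium containing 80 mg/L adenine. Cells were sorted into GFP/RFP bins, each bin was Illumina-sequenced (phred ≥30), and variants were kept only with ≥100 reads and ≥30 cells.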"}
{"variant": "G6C U16A C56G U57C U58C U71C", "nonsense suppression": "≤ 0.026"}
{"variant": "C29G A33G G67A U71G G86A", "nonsense suppression": 1.12}
{"variant": "U4A G85A", "nonsense suppression": 0.0324}
{"variant": "U4G A30U", "nonsense suppression": 0.0386}
{"variant": "G10A A14C C82A", "nonsense suppression": "≤ 0.026"}
{"variant": "U55C G66A", "nonsense suppression": 0.0631}
{"variant": "G25A U70C G73U", "nonsense suppression": "≤ 0.026"}
{"variant": "C27U U63C", "nonsense suppression": 0.0314}
{"variant": "A13U", "nonsense suppression": 1.03}
{"variant": "U16C A31G", "nonsense suppression": 1.07}
{"variant": "A13U G65U", "nonsense suppression": 0.0575}
{"variant": "G61C C75G", "nonsense suppression": 1.21}
{"variant": "C34G G61C", "nonsense suppression": "≤ 0.026"}
{"variant": "U16G", "nonsense suppression": 1}
{"variant": "U35G G59U A60G", "nonsense suppression": "≤ 0.026"}
{"variant": "A13G C75U", "nonsense suppression": 0.305}
{"variant": "U2G G32C", "nonsense suppression": "≤ 0.026"}
{"variant": "G28C G78C", "nonsense suppression": "≤ 0.026"}
{"variant": "U16G U17C C72A", "nonsense suppression": 0.27}
{"variant": "C11G A31G", "nonsense suppression": "≤ 0.026"}
{"variant": "U16A U20C", "nonsense suppression": 0.193}
{"variant": "U16C U63C C79U", "nonsense suppression": 0.0784}
{"variant": "U4A A14U", "nonsense suppression": 0.0276}
{"variant": "U22A C75U", "nonsense suppression": 1.15}
{"variant": "U55C U76A", "nonsense suppression": 0.15}
{"variant": "U21C A23C U71G G78A", "nonsense suppression": "≤ 0.026"}
{"variant": "C3A U35G", "nonsense suppression": "≤ 0.026"}
{"variant": "U17A G78U", "nonsense suppression": 0.186}
{"variant": "C3U C81U", "nonsense suppression": 0.0941}
{"variant": "U76G C79G G88A", "nonsense suppression": "≤ 0.026"}
{"variant": "U16G C29U A89C", "nonsense suppression": "≤ 0.026"}
{"variant": "C29U A60U", "nonsense suppression": 1.18}
{"variant": "U21C C56G U70C C75G", "nonsense suppression": "≤ 0.026"}
{"variant": "A14U U21A A24G A31C C56G G88A", "nonsense suppression": "≤ 0.026"}
{"variant": "U55C G86C", "nonsense suppression": 0.164}
{"variant": "U4C A13G C29U", "nonsense suppression": 0.221}
{"variant": "A13C U17A A31G", "nonsense suppression": 0.849}
{"variant": "G61C U63C", "nonsense suppression": 0.196}
{"variant": "G18C A89G", "nonsense suppression": "≤ 0.026"}
{"variant": "U17A U76C", "nonsense suppression": 1.06}
{"variant": "U55C U63G", "nonsense suppression": "≤ 0.026"}
{"variant": "U20A A54U U76C", "nonsense suppression": 0.24}
{"variant": "A13U A24G", "nonsense suppression": 0.96}
